# Key:
# [1] = target: T1, human TLR7 (Homo sapiens, UniProt Q9NYK1); test: SEAP reporter assay in HEK-Blue hTLR7 cells; assay type: cell-based
# T1 sequence (Q9NYK1 27-1049): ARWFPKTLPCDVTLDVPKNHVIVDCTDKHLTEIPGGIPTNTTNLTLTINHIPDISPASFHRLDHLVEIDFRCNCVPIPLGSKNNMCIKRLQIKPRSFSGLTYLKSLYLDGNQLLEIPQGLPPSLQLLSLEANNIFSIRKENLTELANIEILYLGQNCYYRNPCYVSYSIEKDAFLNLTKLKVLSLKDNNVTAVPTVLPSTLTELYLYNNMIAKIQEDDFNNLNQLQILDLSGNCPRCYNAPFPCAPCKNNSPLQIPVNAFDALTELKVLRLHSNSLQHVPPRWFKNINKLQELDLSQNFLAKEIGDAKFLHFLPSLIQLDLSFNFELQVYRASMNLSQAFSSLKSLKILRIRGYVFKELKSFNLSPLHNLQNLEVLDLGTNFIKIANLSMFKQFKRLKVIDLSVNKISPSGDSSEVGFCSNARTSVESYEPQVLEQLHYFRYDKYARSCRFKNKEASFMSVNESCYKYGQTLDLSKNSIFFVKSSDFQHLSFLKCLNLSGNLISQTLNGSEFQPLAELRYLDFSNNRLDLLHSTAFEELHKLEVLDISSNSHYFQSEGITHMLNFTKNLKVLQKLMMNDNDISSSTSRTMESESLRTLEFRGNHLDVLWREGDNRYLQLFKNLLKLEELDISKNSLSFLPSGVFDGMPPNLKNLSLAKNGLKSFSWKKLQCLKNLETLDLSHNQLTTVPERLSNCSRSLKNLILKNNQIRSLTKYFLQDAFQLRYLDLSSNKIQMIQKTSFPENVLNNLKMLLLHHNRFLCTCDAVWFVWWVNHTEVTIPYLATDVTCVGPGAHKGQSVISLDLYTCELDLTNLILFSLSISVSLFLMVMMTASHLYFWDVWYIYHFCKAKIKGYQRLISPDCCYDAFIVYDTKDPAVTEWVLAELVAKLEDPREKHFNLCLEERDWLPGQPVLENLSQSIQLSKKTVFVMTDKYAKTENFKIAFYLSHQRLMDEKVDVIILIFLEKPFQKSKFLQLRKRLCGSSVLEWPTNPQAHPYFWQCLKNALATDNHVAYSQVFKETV
# Summary of the method: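 HEK-Blue hTLR7 cells (stable human TLR7 with SEAP reporter) were plated at 5 × 10^5 cells/mL in DMEM with 10% heat-inactivated FBS. They were treated with R848 and varying test compound concentrations at 37 °C for 20–24 h. Medium was mixed with QUANTI-Blue, incubated at 37 °C for about 30 min, and read at 620 nm. R848-only = 100% activation; untreated = 0%.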
# [2] = target: T2, hTLR8 (Homo sapiens, UniProt Q9NR97); test: SEAP reporter assay in HEK-Blue hTLR8 cells; assay type: cell-based
# T2 sequence (Q9NR97 27-1041): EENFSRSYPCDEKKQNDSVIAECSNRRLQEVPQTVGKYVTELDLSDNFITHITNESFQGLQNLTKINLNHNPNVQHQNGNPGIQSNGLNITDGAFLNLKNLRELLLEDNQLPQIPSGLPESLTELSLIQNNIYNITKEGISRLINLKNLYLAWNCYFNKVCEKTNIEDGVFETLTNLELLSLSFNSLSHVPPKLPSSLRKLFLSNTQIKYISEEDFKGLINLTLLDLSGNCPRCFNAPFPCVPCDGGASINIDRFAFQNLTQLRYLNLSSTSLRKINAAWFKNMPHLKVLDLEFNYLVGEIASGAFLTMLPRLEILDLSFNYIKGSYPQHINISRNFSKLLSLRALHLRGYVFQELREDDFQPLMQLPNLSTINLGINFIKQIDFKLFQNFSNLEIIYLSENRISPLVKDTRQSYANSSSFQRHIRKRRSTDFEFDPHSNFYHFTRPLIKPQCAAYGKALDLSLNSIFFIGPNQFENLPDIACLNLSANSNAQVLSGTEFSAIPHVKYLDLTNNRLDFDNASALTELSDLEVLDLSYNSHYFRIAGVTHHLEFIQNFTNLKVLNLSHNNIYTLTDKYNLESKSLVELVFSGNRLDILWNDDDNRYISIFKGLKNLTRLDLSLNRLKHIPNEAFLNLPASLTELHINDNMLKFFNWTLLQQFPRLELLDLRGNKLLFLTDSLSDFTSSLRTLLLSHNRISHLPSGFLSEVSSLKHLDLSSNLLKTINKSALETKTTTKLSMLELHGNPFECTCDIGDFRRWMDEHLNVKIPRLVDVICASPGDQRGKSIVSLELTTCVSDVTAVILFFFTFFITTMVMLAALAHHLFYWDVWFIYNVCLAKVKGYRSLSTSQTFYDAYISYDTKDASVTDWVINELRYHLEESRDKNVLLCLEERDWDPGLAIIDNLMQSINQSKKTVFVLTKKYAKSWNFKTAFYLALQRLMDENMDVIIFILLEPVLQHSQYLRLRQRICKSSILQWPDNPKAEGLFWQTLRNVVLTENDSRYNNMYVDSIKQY
# [3] = test system: MRL/lpr mice; test: MRL/lpr mice SLE model; assay type: in vivo, mouse; conditions: female MRL/lpr mice, S14 50 mg/kg oral once daily; vs placebo
# Summary of the method: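 Mice were 14-week-old female MRL/lpr, randomized by body weight, n = 12/group, treated 4 weeks. Oral test compound in 10% w/v PEG-400/1,3-propanediol/water (55:20:25): 100 mg/kg twice daily, or a second compound at 50 mg/kg once daily. Controls: hydroxychloroquine 100 mg/kg daily in saline; saline placebo. Weekly: survival, body weight, skin lesions, and fundus-vein plasma for ANA/anti-dsDNA ELISA. Endpoint: spleen weight and H&E kidney histology.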
# [4] = test system: IL-8 mRNA (TLR7 downstream); test: RT-PCR analysis of IL-8 mRNA in R848 treated HEK-Blue TLR7 cells; assay type: cell-based, human; conditions: 2 μg/mL R848 treated HEK-Blue TLR7 cells
# Summary of the method: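 HEK-Blue TLR7 cells were seeded at 1 × 10^6 cells/well for 24 h, then switched to serum-free medium. They were treated ± R848 with various test compound concentrations for 16 h at 37 °C. IL-8 mRNA was quantified by RT-PCR using the ΔΔCt method, with GAPDH as reference and normalization to untreated cells.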
# [5] = target: T3, TLR7 extracellular domain (Macaca mulatta, UniProt B3Y653, N167Q/N389Q/N488Q/N799Q, form not given); test: ITC titration to TLR7 recombinant protein; assay type: binding, Monkey (Macaca mulatta)
# T3 sequence (B3Y653 27-839 N167Q/N389Q/N488Q/N799Q): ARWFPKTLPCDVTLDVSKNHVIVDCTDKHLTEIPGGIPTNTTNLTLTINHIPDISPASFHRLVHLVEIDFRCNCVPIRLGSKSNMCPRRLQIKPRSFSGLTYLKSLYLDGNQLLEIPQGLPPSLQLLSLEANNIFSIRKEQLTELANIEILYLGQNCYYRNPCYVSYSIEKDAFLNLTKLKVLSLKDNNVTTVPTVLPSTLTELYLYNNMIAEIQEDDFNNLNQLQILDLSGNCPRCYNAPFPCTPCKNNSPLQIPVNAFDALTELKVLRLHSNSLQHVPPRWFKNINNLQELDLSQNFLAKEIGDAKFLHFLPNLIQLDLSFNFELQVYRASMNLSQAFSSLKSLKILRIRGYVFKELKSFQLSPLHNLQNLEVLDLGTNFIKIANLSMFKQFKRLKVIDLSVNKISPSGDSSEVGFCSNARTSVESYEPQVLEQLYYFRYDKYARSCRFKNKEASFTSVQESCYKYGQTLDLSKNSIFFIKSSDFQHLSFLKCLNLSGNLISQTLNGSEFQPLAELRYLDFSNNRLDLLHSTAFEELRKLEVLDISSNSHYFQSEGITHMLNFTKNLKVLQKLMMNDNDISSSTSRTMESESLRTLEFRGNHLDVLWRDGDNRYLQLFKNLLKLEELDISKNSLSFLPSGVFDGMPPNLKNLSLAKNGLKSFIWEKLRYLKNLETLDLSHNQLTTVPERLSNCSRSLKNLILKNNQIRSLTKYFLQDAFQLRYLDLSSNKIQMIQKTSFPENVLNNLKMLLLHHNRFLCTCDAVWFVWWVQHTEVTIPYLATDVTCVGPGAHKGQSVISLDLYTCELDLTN
# Summary of the method: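 Titrations used the same purified rhesus TLR7 ectodomain, at 298 K in citrate/NaOH pH 4.8, 150 mmol/L NaCl. Syringe held 1 mmol/L test compound or loxoribine; cell held TLR7, with or without the other ligand pre-added. Each run was one small injection followed by 18 injections at 180 s intervals. Kd and ΔH obtained by single-site binding model fitting.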
# [6] = 1 mmol/L loxoribine into 50 μmol/L TLR7, absence of TH-407b
IC50 [1] [nM],IC50 [2] [nM],SMILES,also measured
2120 ± 580,60 ± 30,O=C(c1cccs1)N1CCN(c2ccc([N+](=O)[O-])c3ncccc23)CC1 [Compound S12],
860 ± 390,110 ± 40,Cc1ccc(C(=O)N2CCN(c3ccc([N+](=O)[O-])c4ncccc34)CC2)cc1 [Compound S2],
1150 ± 160,100 ± 50,O=C(c1ccc(F)cc1)N1CCN(c2ccc([N+](=O)[O-])c3ncccc23)CC1 [Compound S7],
,820 ± 40,COc1ccc(C(=O)N2CCN(c3ccc(N)c4ncccc34)CC2)cc1 [Compound S21],
,,COc1ccc(C(=O)N2CCN(c3ccc([N+](=O)[O-])c4cccnc34)CC2)cc1 [Compound S24],IL-8 mRNA level [4]: inactive
3060 ± 2720,60 ± 10,COc1ccccc1C(=O)N1CCN(c2ccc([N+](=O)[O-])c3ncccc23)CC1 [Compound S10],
,,C=CCn1c(=O)n([C@@H]2O[C@H](CO)[C@@H](O)[C@H]2O)c2nc(N)[nH]c(=O)c21 [loxoribine],"Kd [5, 6]: 4400 nM; ΔH [5, 6]: -5.828 kcal/mol; heat change upon titration ([5]; loxoribine into TLR7 in the presence of pre-mixed 500 μmol/L TH-407b): completely obliterated"
970 ± 1230,140 ± 170,O=C(c1ccc(Br)cc1)N1CCN(c2ccc([N+](=O)[O-])c3ncccc23)CC1 [Compound S8],
640 ± 210,150 ± 40,O=C(c1ccc([N+](=O)[O-])cc1)N1CCN(c2ccc([N+](=O)[O-])c3ncccc23)CC1 [Compound S5],
1070 ± 420,100 ± 70,O=C(c1ccccc1)N1CCN(c2ccc([N+](=O)[O-])c3ncccc23)CC1 [Compound S6],
530 ± 90,70 ± 10,COc1ccc(C(=O)N2CCN(c3ccc([N+](=O)[O-])c4ncccc34)CC2)cc1 [Compound S4],
20 ± 10,20 ± 10,O=[N+]([O-])c1ccc(-c2ccc(O)cc2)c2cccnc12 [Compound S15],
530 ± 110,100 ± 10,O=C(c1ccco1)N1CCN(c2ccc([N+](=O)[O-])c3ncccc23)CC1 [Compound S13],
660 ± 130,1300 ± 30,O=[N+]([O-])c1ccc(-c2ccc(CO)cc2)c2cccnc12 [Compound S16],
410 ± 330,60 ± 30,COc1ccc(C(=O)N2CCN(c3ccc([N+](=O)[O-])c4ncccc34)CC2)c(OC)c1 [Compound S11],
1280 ± 1050,80 ± 30,COc1cccc(C(=O)N2CCN(c3ccc([N+](=O)[O-])c4ncccc34)CC2)c1 [Compound S9],

SMILES,IC50 [1] [nM],IC50 [2] [nM],also measured
O=C(c1ccncc1)N1CCN(c2ccc([N+](=O)[O-])c3ncccc23)CC1 [Compound S14],3000 ± 370,60 ± 10,ANA and anti-ds-DNA antibody levels [3]: no significant alterations; glomerular diameter [3]: no significant alterations; skin lesion severity [3]: no significant alterations; spleen index [3]: no significant alterations; survival rate [3]: notably lower than the placebo group

# From PMC11628833 (Acta Pharmaceutica Sinica. B, 2024)
